In paper PMC8640995 (ACS Chemical Neuroscience, 2021):
Like-named read-outs stand apart in the source and are kept apart here.

Legend:
[1] = type: in vivo, Wistar rats; details: for area under the curve, brain time–activity curve: 60 min scan; for area under the curve, brain time–activity curve / SUVmax brain: n = 2
[2] = previously reported biodistribution data, 5 and 15 min post-injection; cited from earlier work
[3] = previously determined using the same method; cited from earlier work
P2Y12R [4] = biological target: T1, P2Y12R (Rattus norvegicus, UniProt Q9EPX4); type: in vivo, Wistar rats
T1 sequence (Q9EPX4 whole entry): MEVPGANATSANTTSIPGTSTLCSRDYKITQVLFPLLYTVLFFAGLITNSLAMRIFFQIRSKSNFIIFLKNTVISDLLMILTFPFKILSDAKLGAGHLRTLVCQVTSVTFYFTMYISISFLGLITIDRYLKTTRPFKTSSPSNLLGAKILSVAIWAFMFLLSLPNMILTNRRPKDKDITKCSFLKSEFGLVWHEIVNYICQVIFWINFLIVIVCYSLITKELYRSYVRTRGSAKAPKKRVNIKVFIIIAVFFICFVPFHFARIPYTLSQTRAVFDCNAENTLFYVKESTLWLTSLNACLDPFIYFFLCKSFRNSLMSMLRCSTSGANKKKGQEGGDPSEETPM
Procedure, shortened: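 Male Wistar rats (12–15 weeks, 250–350 g) under isoflurane anesthesia; n = 4 per group. Both groups received tariquidar 15 mg/kg iv. The blocking group also received unlabeled test compound 5 mg/kg together with the tariquidar. The 18F tracer (10–25 MBq) was given iv via tail vein, followed immediately by a dynamic PET scan. Whole-brain ROI time–activity curves were expressed as SUV, mean ± standard deviation.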

P2Y12R [5] = biological target: T1, P2Y12R; assay: in vitro autoradiography on rat brain sections using [18F]3; type: binding
Procedure, shortened: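 Flash-frozen rat brain sections (10 μm) were prewashed 15 min in 50 mM Tris-HCl pH 7.4 and air-dried. They were then incubated 30 min with 18F tracer (0.1 MBq·mL–1) in 50 mM Tris-HCl/3% BSA pH 7.4, with or without P2Y12R inhibitor at 1 μM. Sections were washed twice for 1 min in cold 5 mM Tris-HCl (4 °C), dipped in ice-cold water and dried, then exposed to a phosphor screen for 10 min. Whole-brain ROI binding was expressed as % of no-inhibitor binding; n = 3.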

human P2Y12R = details: human P2Y12R-transfected HEK cells; cited from earlier work
[6] = baseline, after the initial perfusion peak, iv
[7] = efflux transporter blocking with tariquidar

| SMILES | area under the curve, brain time–activity curve ([1]; baseline) | SUVmax brain [1, 6] | area under the curve, brain time–activity curve [1, 7] | Ki (human P2Y12R) | other results |
| --- | --- | --- | --- | --- | --- |
| CCOC(=O)c1cc(C#N)c(N2CC(N[11C](=O)NS(=O)(=O)c3ccc(Cl)s3)C2)nc1C [[^11C]1, Ethyl 6-(3-(3-((5-Chlorothiophen-2-yl)sulfonyl)[^11C]ureido)azetidin-1-yl)-5-cyano-2-methylnicotinate] | 3.8 ± 0.7 | 0.1 | 5.2 ± 0.2 | – | %ID/g in rat brain [2]: < 0.1 %ID/g; log D7.4 [3]: 1.93 ± 0.02 |
| CCCc1cc2c(N3CCn4c(nnc4C(F)(F)F)C3)nc(OCC[18F])nc2s1 [[^18F]3, 2-(2-[^18F]Fluoroethoxy)-6-propyl-4-(3-(trifluoromethyl)-5,6-dihydro-[1,2,4]triazolo[4,3-a]pyrazin-7(8H)-yl)thieno[2,3-d]pyrimidine] | 4.4 ± 0.1 | 0.2 | 27.6 ± 1.1 | – | SUVmax brain ([1]; efflux transporter blocking with tariquidar 15 mg/kg iv): 1.0; area under the curve, whole brain time–activity curve (P2Y12R [4]; baseline: tariquidar + tracer, n = 4): 24.1 ± 0.5; area under the curve, whole brain time–activity curve (P2Y12R [4]; blocking: tariquidar + unlabeled 3 (5 mg/kg) and tracer, n = 4, p = 0.04): 20.6 ± 0.7; selective and specific binding (P2Y12R [5]): approximately 70% |
| CCc1cc2c(N3CCN(C(=O)c4ccc(-c5ccccc5)cc4)CC3)nc(N3CCNC(=O)C3)nc2s1 [compound 2, 4-(4-(4-([1,1′-Biphenyl]-4-carbonyl)piperazin-1-yl)-6-ethylthieno[2,3-d]pyrimidin-2-yl)piperazin-2-one] | – | – | – | 9 nM | – |
| CCCc1cc2c(N3CCn4c(nnc4C(F)(F)F)C3)nc(OCCF)nc2s1 [compound 3, 2-(2-Fluoroethoxy)-6-propyl-4-(3-(trifluoromethyl)-5,6-dihydro-[1,2,4]triazolo[4,3-a]pyrazin-7(8H)-yl)thieno[2,3-d]pyrimidine] | – | – | – | 0.3 nM | efflux transporter substrate behavior ([1]; rats, tariquidar blocking of P-glycoprotein and breast cancer resistance protein): strong substrate for efflux transporters; blocking efficiency of [18F]3 binding (P2Y12R [5]; inhibitor co-incubated at 1 μM, n = 3): about 70% |
